# Reference: ChEMBL document CHEMBL2390921, “A novel benzazepinone sodium channel blocker with oral efficacy in a rat model of neuropathic pain” (Bioorg Med Chem Lett, 2013)
# Experiments:
# Rattus norvegicus [1] = assay: Analgesic activity in rat spinal nerve ligation neuropathic pain model assessed as reversal of allodynia at 30 mg/kg, po measured at 24 hrs relative to control; assay type: functional
# Method in brief: (§1)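 Rat spinal nerve ligation model. Seven days after surgery, rats received a single oral dose (3, 10 or 30 mg/kg) of test agent or vehicle. Tactile allodynia was scored at 2, 4, 8 and 24 h post-dose with calibrated von Frey filaments using an up-down paradigm. Threshold is the force giving a 50% withdrawal rate. %MPE = (post-compound − post-SNL)/(pre-SNL − post-SNL) × 100, where 100% is full reversal.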
# [2] = target: Kappa-type opioid receptor (Homo sapiens) (UniProt P41145); assay: Binding affinity to kappa opioid receptor (unknown origin) at 25 uM relative to control
# Kappa-type opioid receptor (Homo sapiens), sequence (P41145 whole entry): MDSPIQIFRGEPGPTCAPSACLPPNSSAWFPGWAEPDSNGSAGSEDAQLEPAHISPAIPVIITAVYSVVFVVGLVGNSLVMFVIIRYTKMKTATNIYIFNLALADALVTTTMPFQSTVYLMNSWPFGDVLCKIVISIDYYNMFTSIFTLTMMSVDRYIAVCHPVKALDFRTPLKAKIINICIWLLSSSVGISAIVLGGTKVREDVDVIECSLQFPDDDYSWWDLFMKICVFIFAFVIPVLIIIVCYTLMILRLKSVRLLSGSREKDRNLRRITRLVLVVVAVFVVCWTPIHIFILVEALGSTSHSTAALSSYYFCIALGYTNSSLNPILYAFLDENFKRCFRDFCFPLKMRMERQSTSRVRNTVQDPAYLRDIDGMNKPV
# [3] = target: T1, Sodium channel protein type 5 subunit alpha (Homo sapiens, UniProt Q14524); assay: Binding affinity to resting state of human NaV1.5 channel by whole-cell patch clamp assay; details: read-out: K
# T1 sequence (Q14524 whole entry): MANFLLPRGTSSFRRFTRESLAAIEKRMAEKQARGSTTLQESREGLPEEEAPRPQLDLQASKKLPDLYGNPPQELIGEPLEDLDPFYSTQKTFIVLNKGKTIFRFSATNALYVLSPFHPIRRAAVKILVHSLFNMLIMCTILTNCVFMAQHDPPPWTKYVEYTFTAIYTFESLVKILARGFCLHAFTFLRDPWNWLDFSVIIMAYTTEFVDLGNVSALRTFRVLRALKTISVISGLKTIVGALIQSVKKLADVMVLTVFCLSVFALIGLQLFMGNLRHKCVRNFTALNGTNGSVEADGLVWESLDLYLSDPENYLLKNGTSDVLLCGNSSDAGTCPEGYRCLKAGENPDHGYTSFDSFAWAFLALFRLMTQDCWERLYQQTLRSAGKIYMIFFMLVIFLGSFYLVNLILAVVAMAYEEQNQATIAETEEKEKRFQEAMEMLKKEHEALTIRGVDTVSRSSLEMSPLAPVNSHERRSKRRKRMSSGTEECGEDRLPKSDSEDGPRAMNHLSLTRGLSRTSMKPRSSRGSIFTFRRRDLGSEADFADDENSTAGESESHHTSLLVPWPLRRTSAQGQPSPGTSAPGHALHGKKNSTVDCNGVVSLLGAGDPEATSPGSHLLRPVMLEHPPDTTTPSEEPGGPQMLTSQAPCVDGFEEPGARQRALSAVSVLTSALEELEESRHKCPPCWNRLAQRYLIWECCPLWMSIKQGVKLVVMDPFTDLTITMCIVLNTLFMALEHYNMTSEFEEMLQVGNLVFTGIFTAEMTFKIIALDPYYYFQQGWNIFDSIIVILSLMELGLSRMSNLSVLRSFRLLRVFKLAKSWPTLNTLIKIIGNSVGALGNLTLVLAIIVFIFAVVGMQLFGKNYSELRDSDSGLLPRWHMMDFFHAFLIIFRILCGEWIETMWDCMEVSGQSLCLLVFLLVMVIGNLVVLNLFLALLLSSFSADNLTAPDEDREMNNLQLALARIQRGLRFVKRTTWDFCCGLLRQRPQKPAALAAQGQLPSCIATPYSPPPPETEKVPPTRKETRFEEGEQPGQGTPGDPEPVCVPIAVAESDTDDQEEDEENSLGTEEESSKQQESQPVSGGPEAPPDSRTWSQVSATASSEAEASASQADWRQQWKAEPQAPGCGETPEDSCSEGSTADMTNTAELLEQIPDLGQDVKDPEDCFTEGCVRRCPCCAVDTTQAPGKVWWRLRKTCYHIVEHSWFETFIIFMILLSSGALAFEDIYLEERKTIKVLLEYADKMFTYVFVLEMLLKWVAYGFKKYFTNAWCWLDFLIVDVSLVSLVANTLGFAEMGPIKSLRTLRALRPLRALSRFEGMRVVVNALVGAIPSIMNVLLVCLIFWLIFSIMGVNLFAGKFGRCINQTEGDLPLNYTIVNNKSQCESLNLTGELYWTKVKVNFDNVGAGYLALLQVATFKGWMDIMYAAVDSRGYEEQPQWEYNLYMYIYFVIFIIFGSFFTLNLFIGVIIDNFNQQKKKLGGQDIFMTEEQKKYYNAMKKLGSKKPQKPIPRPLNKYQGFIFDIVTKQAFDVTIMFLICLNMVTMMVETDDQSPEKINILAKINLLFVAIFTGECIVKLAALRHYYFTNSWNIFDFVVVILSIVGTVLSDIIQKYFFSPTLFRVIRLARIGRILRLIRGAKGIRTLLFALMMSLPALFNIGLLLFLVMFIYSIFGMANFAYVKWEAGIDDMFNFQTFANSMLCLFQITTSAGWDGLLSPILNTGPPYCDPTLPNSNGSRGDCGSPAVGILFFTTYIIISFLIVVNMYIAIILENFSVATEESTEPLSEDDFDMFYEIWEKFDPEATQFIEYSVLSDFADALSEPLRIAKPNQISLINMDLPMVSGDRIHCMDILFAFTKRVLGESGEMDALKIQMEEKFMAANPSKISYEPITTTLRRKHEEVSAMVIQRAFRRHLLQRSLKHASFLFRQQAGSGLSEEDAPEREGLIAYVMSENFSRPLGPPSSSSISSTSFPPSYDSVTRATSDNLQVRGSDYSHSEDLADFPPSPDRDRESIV
# [4] = Plasma clearance in Sprague-Dawley rat at 3 mg/kg, po and 1 mg/kg, iv; assay type: ADME, organism-based
# Method in brief: (§2)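 Fasted male Sprague–Dawley rats (n = 3 per route) were dosed with 1.5 mg/mL solutions in PEG300/water or DMSO/PEG300/water, either 1.0 mg/kg iv via femoral-vein cannula or 3.0 mg/kg by oral gavage. Blood was sampled at 5 min (iv only), 15 and 30 min, and 1, 2, 4, 6 and 8 h. Plasma levels were measured by LC–MS/MS after acetonitrile protein precipitation.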
# Rattus norvegicus [5] = assay: Analgesic activity in rat spinal nerve ligation neuropathic pain model assessed as reversal of allodynia at 10 mg/kg, po measured at 8 hrs relative to control; assay type: functional; method in brief: as §1
# [6] = target: T2, Prostaglandin E2 receptor EP1 subtype (Homo sapiens) (UniProt P34995); assay: Binding affinity to prostaglandin receptor EP1 (unknown origin) at 25 uM relative to control
# T2 sequence (whole entry): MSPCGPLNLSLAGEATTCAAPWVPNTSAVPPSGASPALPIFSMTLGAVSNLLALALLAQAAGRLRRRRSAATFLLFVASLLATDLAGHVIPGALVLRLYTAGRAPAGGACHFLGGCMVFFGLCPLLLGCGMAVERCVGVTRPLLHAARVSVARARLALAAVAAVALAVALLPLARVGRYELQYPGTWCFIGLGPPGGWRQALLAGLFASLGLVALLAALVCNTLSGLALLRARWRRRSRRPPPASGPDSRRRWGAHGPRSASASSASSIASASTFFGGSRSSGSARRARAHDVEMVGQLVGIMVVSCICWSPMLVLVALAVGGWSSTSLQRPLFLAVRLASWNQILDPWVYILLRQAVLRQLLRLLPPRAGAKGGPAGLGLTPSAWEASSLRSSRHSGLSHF
# [7] = Oral bioavailability in Sprague-Dawley rat at 3 mg/kg; assay type: ADME, organism-based; details: in vivo; method in brief: as §2
# Rattus norvegicus [8] = assay: Analgesic activity in rat spinal nerve ligation neuropathic pain model assessed as reversal of allodynia at 10 mg/kg, po measured at 4 hrs relative to control; assay type: functional; method in brief: as §1
# hERG (KCNH2) = hERG (KCNH2) (Homo sapiens, UniProt Q12809); assay: Displacement of [35S]-MK0499 from human ERG expressed in HEK293 cell membranes at 10 uM after 2 hrs by liquid scintillation counting analysis relative to control; details: membranes of HEK293 cells that express human ERG, probe [35S]-MK0499
# Method in brief: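 hERG binding assay measuring displacement of 35S-labelled MK-0499, a known hERG blocker.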
# [9] = target: T3, Sodium channel protein type 9 subunit alpha (Homo sapiens, UniProt Q15858); assay: Inhibition of human NaV1.7 channel expressed in HEK293 cells by FRET assay; assay type: cell-based
# Method in brief: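 HEK293 cells stably expressing human Nav1.7. Channel block was read in a functional membrane-potential assay based on FRET between two membrane-associated dyes; IC50 determined.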
# Target sequence in this assay (Q15858 whole entry): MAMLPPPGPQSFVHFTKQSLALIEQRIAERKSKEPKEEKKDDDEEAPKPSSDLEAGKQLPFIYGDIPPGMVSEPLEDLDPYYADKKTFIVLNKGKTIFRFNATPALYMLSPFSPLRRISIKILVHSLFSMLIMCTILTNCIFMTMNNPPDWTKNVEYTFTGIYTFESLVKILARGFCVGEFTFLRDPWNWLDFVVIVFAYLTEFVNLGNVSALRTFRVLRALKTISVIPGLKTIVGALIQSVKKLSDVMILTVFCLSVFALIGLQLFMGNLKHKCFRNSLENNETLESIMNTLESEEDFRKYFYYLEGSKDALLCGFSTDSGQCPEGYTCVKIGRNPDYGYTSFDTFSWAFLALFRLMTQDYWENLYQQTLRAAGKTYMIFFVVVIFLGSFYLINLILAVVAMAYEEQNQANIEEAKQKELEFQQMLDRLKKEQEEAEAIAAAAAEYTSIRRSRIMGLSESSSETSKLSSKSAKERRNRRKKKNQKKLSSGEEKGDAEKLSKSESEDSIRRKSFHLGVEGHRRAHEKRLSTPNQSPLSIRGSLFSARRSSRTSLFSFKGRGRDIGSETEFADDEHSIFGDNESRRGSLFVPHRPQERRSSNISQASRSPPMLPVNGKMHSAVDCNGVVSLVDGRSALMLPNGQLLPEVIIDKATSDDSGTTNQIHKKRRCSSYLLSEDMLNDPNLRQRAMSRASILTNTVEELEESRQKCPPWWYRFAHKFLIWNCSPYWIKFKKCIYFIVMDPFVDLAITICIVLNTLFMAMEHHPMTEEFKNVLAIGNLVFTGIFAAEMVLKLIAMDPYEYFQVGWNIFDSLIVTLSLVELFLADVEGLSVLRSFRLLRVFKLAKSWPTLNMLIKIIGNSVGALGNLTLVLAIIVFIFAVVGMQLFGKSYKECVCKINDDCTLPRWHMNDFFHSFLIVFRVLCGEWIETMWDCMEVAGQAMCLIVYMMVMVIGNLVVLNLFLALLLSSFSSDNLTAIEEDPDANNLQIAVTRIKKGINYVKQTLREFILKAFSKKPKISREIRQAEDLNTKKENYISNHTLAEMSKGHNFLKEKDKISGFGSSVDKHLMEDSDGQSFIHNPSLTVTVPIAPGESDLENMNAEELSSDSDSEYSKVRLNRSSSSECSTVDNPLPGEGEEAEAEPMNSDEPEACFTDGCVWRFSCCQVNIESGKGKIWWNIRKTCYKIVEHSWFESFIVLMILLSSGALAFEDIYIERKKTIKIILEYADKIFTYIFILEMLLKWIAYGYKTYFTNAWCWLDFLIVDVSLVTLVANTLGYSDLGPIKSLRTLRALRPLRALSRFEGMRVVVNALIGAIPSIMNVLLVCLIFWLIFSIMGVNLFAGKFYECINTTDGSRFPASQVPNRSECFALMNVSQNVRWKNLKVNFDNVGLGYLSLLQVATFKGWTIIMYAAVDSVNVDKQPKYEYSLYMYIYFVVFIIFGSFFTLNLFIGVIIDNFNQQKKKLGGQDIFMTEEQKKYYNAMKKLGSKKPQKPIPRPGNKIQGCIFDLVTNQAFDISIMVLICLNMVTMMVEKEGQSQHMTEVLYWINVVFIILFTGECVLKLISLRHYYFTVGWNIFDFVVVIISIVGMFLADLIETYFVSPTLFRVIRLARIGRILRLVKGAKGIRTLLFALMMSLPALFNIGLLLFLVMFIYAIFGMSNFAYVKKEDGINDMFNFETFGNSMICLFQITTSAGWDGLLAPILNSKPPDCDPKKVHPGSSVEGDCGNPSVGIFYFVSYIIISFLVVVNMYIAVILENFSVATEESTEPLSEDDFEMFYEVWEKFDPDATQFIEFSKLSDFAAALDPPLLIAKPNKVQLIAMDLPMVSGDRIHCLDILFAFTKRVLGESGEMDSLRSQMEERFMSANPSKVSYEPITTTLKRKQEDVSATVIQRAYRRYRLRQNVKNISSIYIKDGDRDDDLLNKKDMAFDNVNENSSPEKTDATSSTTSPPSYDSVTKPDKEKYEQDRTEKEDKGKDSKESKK
# [10] = target: Mu-type opioid receptor (Homo sapiens) (UniProt P35372); assay: Binding affinity to mu opioid receptor (unknown origin) at 25 uM relative to control
# Rattus norvegicus [11] = assay: Analgesic activity in po dosed rat spinal nerve ligation neuropathic pain model assessed as reversal of allodynia measured at 2 to 4 hrs; assay type: functional; method in brief: as §1
# Rattus norvegicus [12] = assay: Neurotoxicity in rat assessed as motor impairment at 30 to 100 mg/kg, po after 2 to 4 hrs by rotarod test; assay type: toxicity, organism-based; parameters: route oral; details: in vivo
# Method in brief: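 Rats were trained on a rotarod for 3 min at 10 rpm, then given a single oral dose of test agent or vehicle and tested at 2 and 4 h post-dose. During testing the rod ran at 10 rpm for 60 s, then accelerated to 60 rpm. Time to fall after the start of acceleration was recorded. Impairment was defined as >20% reduction in latency.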
# Rattus norvegicus [13] = assay: Analgesic activity in rat spinal nerve ligation neuropathic pain model assessed as reversal of allodynia at 3 mg/kg, po measured at 2 hrs relative to control; assay type: functional; method in brief: as §1
# Rattus norvegicus [14] = assay: Analgesic activity in po dosed rat spinal nerve ligation neuropathic pain model assessed as reversal of allodynia measured after 4 hrs; assay type: functional, organism-based; method in brief: as §1
# Rattus norvegicus [15] = assay: Dose normalized AUC in Sprague-Dawley rat at 3 mg/kg, po; assay type: ADME, organism-based; parameters: dose 3 mg/kg, route oral; details: in vivo; method in brief: as §2
# Rattus norvegicus [16] = assay: Analgesic activity in rat spinal nerve ligation neuropathic pain model assessed as reversal of allodynia at 10 mg/kg, po measured at 2 hrs relative to control; assay type: functional; method in brief: as §1
# [17] = target: T3, Sodium channel protein type 9 subunit alpha; assay: Binding affinity to inactivated state of human NaV1.7 channel by whole-cell patch clamp assay
# Method in brief: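 Manual whole-cell voltage clamp measuring block of resting and inactivated channel states at room temperature. Data acquired at 50 kHz, filtered at 10 kHz. Bath: 40 mM NaCl, 120 mM NMDG-Cl, 1 mM KCl, 2.7 mM CaCl2, 0.5 mM MgCl2, 10 mM NMDG-HEPES, pH 7.4.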
# Target sequence in this assay (Q15858 whole entry, looked up): as the sequence (Q15858 whole entry) above
# [18] = target: T3, Sodium channel protein type 9 subunit alpha; assay: Binding affinity to inactivated state of human NaV1.7 channel assessed as inhibition of current evoked by 6 ms depolarizations to 0 mV from holding potential -70 mV at 3 uM by whole-cell patch clamp assay relative to vehicle-treated control
# Target sequence in this assay (Q15858 whole entry, looked up): as the sequence (Q15858 whole entry) above
# [19] = target: Delta-type opioid receptor (Homo sapiens) (UniProt P41143); assay: Binding affinity to delta opioid receptor (unknown origin) at 25 uM relative to control
# [20] = target: Cannabinoid receptor 2 (Homo sapiens) (UniProt P34972); assay: Binding affinity to CB2 receptor (unknown origin) at 25 uM relative to control
# Cannabinoid receptor 2 (Homo sapiens), sequence (P34972 whole entry): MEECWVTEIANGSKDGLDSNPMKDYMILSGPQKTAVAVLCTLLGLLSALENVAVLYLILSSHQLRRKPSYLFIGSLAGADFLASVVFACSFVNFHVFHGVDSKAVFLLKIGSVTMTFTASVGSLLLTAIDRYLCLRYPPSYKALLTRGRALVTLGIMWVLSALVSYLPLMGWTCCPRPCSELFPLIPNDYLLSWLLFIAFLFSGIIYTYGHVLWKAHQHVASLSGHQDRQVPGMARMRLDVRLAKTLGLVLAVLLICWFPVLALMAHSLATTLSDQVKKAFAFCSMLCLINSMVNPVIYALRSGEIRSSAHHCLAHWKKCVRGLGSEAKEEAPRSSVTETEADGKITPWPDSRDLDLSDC
# Rattus norvegicus [21] = assay: Analgesic activity in rat spinal nerve ligation neuropathic pain model assessed as reversal of allodynia at 3 mg/kg, po measured at 4 hrs relative to control; assay type: functional; method in brief: as §1
# [22] = target: T1, Sodium channel protein type 5 subunit alpha; assay: Binding affinity to inactivated state of human NaV1.5 channel by whole-cell patch clamp assay; details: read-out: K
compound,measurement,setting,value
O=C(N[C@H](Cc1ccccc1F)C(=O)N[C@@H]1CCc2c(F)c(F)cc(F)c2N(C2CC2)C1=O)C1CC1C(F)(F)F (stereo partly drawn),Activity,Rattus norvegicus [1],10%
same,Activity,[2],< 50%
same,Kd,[3],> 10000 nM
same,clearance,[4],43 mL/min/kg
same,Activity,Rattus norvegicus [5],20%
same,Activity,[6],< 50%
same,bioavailability,[7],100%
same,Activity,Rattus norvegicus [8],39%
same,"inhibition at 2 h, 10 µM",hERG (KCNH2),26%
same,IC50,[9],117 nM
same,Activity,[10],< 50%
same,ED50,Rattus norvegicus [11],15 mg/kg
same,Activity,Rattus norvegicus [12],Non-toxic
same,Activity,Rattus norvegicus [13],15%
same,Activity,Rattus norvegicus [14],Dose-dependent effect
same,AUC/dose,Rattus norvegicus [15],0.72 µM·h/mg/kg
same,Activity,Rattus norvegicus [16],43%
same,K,[17],0.44 µM
same,inhibition,[18],48%
same,Activity,[19],< 50%
same,Activity,[20],< 50%
same,Activity,Rattus norvegicus [21],18%
same,Kd,[22],2380 nM
